# According to ChEMBL document CHEMBL1121854, “New antiarrhythmic agents. 5. alpha-Aminoaceto-2,6-xylidides with functionalized amide alkyl substituents” (J Med Chem, 1981):
# Tests used:
# [1] = Therapeutic index is defined as the ratio of ED50(ataxia)/ED50(protection); conditions: read-out: Therapeutic index
# Procedure, shortened: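 Ratio of ED50 for ataxia to ED50 for protection against chloroform-induced ventricular tachycardia in mice. Both ED50 values were derived by Berkson's logit chi-square method from percent responders across dose groups.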
# [2] = test system: Mus musculus; assay: Antiarrhythmic activity against arrhythmogenic effects of chloroform in mice after sc administration; assay type: functional; conditions: Heart
# Procedure, shortened: (§1)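 At 20 min they were exposed to chloroform until respiratory arrest, then given a thoracotomy. Leads I and II plus an epicardial ECG were recorded for 30–40 s. Tachycardia was defined as ≥5 s with a ventricular rate >520 beats/min; absence meant protection.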
# [3] = test system: Mus musculus; assay: Acute CNS toxicity against arrhythmogenic effects of chloroform in mice after sc administration; assay type: functional; conditions: Central nervous system
# [4] = test system: Mus musculus; assay: Acute CNS toxicity against arrhythmogenic effects of chloroform in mice after sc administration.; assay type: functional; conditions: Central nervous system
# [5] = test system: Mus musculus; assay: Antiarrhythmic activity against arrhythmogenic effects of chloroform in mice after sc administration.; assay type: functional; conditions: Heart; procedure, shortened: as §1
# [6] = test system: Ovis aries; assay: Duration of spinal anesthesia at the anal region was measured in sheep at dose.40(mg/kg); assay type: functional
# Procedure, shortened: (§2)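 Sterile solutions held 20 mg/mL base (2%) and 50 mg/mL glucose, made from the salts and adjusted to pH 6.1–6.5 with dilute NaOH. 2 mL was injected intrathecally in sheep. Onset of block was recorded at the anal region and hind-limb digits. Duration of pain block at both sites and of loss of weight support was noted. 5% glucose served as vehicle control.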
# [7] = test system: Ovis aries; assay: Duration of spinal anesthesia at the digits of the hind limbs was measured in sheep at dose.40(mg/kg); assay type: functional, Hindlimb; procedure, shortened: as §2
# [8] = test system: Ovis aries; assay: Duration of spinal anesthesia at the weight support was measured in sheep at dose.40(mg/kg); assay type: functional; procedure, shortened: as §2
# [9] = test system: Ovis aries; assay: Onset of spinal anesthesia at the anal region was measured in sheep at dose 30(mg/kg); assay type: functional
# [10] = test system: Ovis aries; assay: Onset of spinal anesthesia at the digits of the hind limbs was measured in sheep at dose 30(mg/kg); assay type: functional, Hindlimb
# [11] = test system: Ovis aries; assay: Duration of spinal anesthesia at the anal region was measured in sheep at dose 40(mg/kg); assay type: functional; procedure, shortened: as §2
# [12] = test system: Ovis aries; assay: Duration of spinal anesthesia at the weight support was measured in sheep at dose 40(mg/kg); assay type: functional; procedure, shortened: as §2
# [13] = test system: Ovis aries; assay: Duration of spinal anesthesia at the digits of the hind limbs was measured in sheep at dose 40(mg/kg); assay type: functional, Hindlimb; procedure, shortened: as §2
# [14] = test system: Ovis aries; assay: Onset of spinal anesthesia at the digits of the hind limbs was measured in sheep at dose 40 (mg/kg); 5-50
# [15] = test system: Ovis aries; assay: Duration of spinal anesthesia at the anal region was measured in sheep at dose. 40 mg/kg; 50-300; assay type: functional; procedure, shortened: as §2
# [16] = test system: Ovis aries; assay: Duration of spinal anesthesia at the digits of the hind limbs was measured in sheep at dose. 40 mg/kg; 0-140; assay type: functional, Hindlimb; procedure, shortened: as §2
# [17] = test system: Ovis aries; assay: Onset of spinal anesthesia at the anal region was measured in sheep at dose 40(mg/kg); 5-50; assay type: functional; procedure, shortened: as §2
# [18] = test system: Ovis aries; assay: Duration of spinal anesthesia at the weight support was measured in sheep at dose. 40 mg/kg; 0-165; assay type: functional; procedure, shortened: as §2
# [19] = test system: Ovis aries; assay: Onset of spinal anesthesia at the digits of the hind limbs was measured in sheep at dose 40(mg/kg); assay type: functional, Hindlimb; procedure, shortened: as §2
# [20] = test system: Ovis aries; assay: Onset of spinal anesthesia at the anal region was measured in sheep at dose 40(mg/kg); assay type: functional; procedure, shortened: as §2
# [21] = test system: Ovis aries; assay: Duration of spinal anesthesia at the digits of the hind limbs was measured in sheep at dose 10(mg/kg); assay type: functional, Hindlimb
# [22] = test system: Ovis aries; assay: Duration of spinal anesthesia at the anal region was measured in sheep at dose 10(mg/kg); assay type: functional
# [23] = test system: Ovis aries; assay: Duration of spinal anesthesia at the weight support was measured in sheep at dose 10(mg/kg); assay type: functional
# [24] = test system: Ovis aries; assay: Onset of spinal anesthesia at the anal region was measured in sheep at dose 10(mg/kg); assay type: functional
# [25] = test system: Ovis aries; assay: Onset of spinal anesthesia at the digits of the hind limbs was measured in sheep at dose 10 (mg/kg); assay type: functional, Hindlimb
SMILES,selectivity ratio [1],ED50 [2],ED50 [3],ED50 [4],ED50 [5],further results
Cc1cccc(C)c1NC(=O)CN [GLYCINEXYLIDIDE],0.7,840 µmol/kg,620 µmol/kg,,,
CCN(CC)CC(=O)N(CCO)c1c(C)cccc1C,2.7,,,490 µmol/kg,180 µmol/kg,
CCOCCN(C(=O)CN(CC)CC)c1c(C)cccc1C,1.3,,,80 µmol/kg,60 µmol/kg,
Cc1cccc(C)c1NC(=O)C(C)N (centres undefined) [TOCAINIDE],1.4,550 µmol/kg,760 µmol/kg,,,
CCN(CC)CCN(C(=O)CN(CC)CC)c1c(C)cccc1C,1.3,460 µmol/kg,600 µmol/kg,,,Duration of block [6]: 0 min; Duration of block [7]: 0 min; Duration of block [8]: 0 min
CCN(CC)CC(=O)Nc1c(C)cccc1C [LIDOCAINE],,210 µmol/kg,180 µmol/kg,,,Onset of block [9]: 1 min; Onset of block [10]: 1.4 min
Cc1cccc(C)c1N(CCN)C(=O)CN,2.7,,,1050 µmol/kg,390 µmol/kg,
Cc1cccc(C)c1N(CCO)C(=O)CN,0.9,1260 µmol/kg,1080 µmol/kg,,,
CCN(CC)CC(=O)N(CC)c1c(C)cccc1C,1.5,,,210 µmol/kg,140 µmol/kg,
OC[C@H]1OC(O)[C@H](O)[C@@H](O)[C@@H]1O (some centres undefined) [DEXTROSE],,,,,,Duration of block [11]: 0 min; Duration of block [12]: 0 min; Duration of block [13]: 0 min
CCOCCN(C(=O)CN)c1c(C)cccc1C,0.9,,,170 µmol/kg,190 µmol/kg,
CCCN(C(=O)CN(CC)CC)c1c(C)cccc1C,0.9,,,150 µmol/kg,170 µmol/kg,
CCN(CC)CCN(C(=O)CN)c1c(C)cccc1C,1.6,,,1130 µmol/kg,690 µmol/kg,Onset of block [14]: 19 min; Duration of block [15]: 50 min; Duration of block [16]: 0 min; Onset of block [17]: 19 min; Duration of block [18]: 0 min
CCN(CC)CC(=O)N(CCN)c1c(C)cccc1C,4.7,,,560 µmol/kg,120 µmol/kg,Duration of block [6]: 270 min; Onset of block [19]: 15 min; Onset of block [20]: 5 min; Duration of block [7]: 132 min; Duration of block [8]: 195 min
CCCCNc1ccc(C(=O)OCCN(C)C)cc1 [TETRACAINE],,,,,,Duration of block [21]: 285 min; Duration of block [22]: 302 min; Duration of block [23]: 458 min; Onset of block [24]: 1.13 min; Onset of block [25]: 1.2 min
CCN(CC)CCN(C(=O)CN1C(=O)c2ccccc2C1=O)c1c(C)cccc1C,1,10 µmol/kg,10 µmol/kg,,,
